High-throughput results (PubChem)
The list is not random: actives were taken first. Their share in the collection is about 4.4%.
EBI2 block: antagonists of human EBI2 receptor | P32249 | EBI2 beta-arrestin recruitment, luminescence, 7a,25-OHC stimulated | inhibition, % at 5 µM | 360,000 tested, 0.81% active; in the data active = inhibition above about 38%;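 note: enzyme fragment complementation signal reports receptor beta-arrestin coupling in cells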
Target sequence (P32249 whole entry, looked up, the tested form may be a part): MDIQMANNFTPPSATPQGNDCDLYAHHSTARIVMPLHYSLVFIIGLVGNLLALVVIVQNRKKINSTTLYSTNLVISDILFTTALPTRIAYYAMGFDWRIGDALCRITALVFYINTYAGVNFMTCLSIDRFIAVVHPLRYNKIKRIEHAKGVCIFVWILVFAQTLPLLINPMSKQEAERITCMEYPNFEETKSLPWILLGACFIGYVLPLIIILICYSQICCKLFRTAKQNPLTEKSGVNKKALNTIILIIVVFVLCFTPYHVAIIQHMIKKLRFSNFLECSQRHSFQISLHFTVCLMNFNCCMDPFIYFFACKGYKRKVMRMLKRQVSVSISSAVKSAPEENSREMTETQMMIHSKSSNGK
SENP1 FRET inh: SENP1 (human) catalytic domain inhibition; Q9P0U3; recombinant SENP1 catalytic domain, CyPet-SUMO1-YPet FRET cleavage; inhibition, % at 10 µM; 360,000 tested, 0.21% active; AID 624204;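 active = inhibition at least 30% at 10 µM, raw YFP signal under a set limit, fluorescence ratio 0.5 to 1.5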
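system = hSENP1 catalytic domain, recombinant | reagent = SFCypet-SUMO1-SFYpet substrate at 25 nM | doses = one dose per compound, 10 µM, 0.5% DMSO | incubation = enzyme reaction for 50 min at room temperature, dark | measured by = FRET, CFP and YFP emission | controls = no-enzyme low, enzyme-DMSO high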
MPTP inh: permeability transition pore inhibition | 360,000 tested, 1.4% active | isolated mouse mitochondria, Ca2+ swelling absorbance, 30 min | inhibition, % at 10 µM;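 active = inhibition of 50% or more, scaled per plate between neutral and stimulator controls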
GRIN3A LBD mod: modulators (binders) of human NR3A ligand-binding domain; AID 1259313; 340,000 tested, 2.5% active; Tm shift relative to glycine control, % at 25 µM; NR3A LBD differential scanning fluorimetry, Tm shift; 0% = protein alone, 100% = glycine-bound protein;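 active = melting temperature shift of at least 10% of the positive control shift, at one fixed dose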
MPTP counter: membrane potential counter-screen of mitochondrial pore inhibitors | shares compounds with MPTP inh | isolated mitochondria, Rhodamine 123 fluorescence | inhibition, % at 10 µM | 5,000 tested, 78% active | AID 624504; in the data active = inhibition above about 22%
MPTP abs DR: MPTP inhibition, dose response swelling confirmation; isolated mitochondria swelling, absorbance; shares compounds with MPTP inh; 780 tested, 58% active; IC50, µM; in the data active = IC50 below about 20 µM
MPTP cs DR: active in counter-screen for permeability transition pore inhibitors | isolated mitochondria counterscreen, fluorescence read-out | IC50, µM | 780 tested, 49% active | AID 651564 | shares compounds with MPTP inh; in the data active = IC50 below about 80 µM
Hits are given with their value; i = inactive; nt = no result shown.

SMILES	EBI2 block	SENP1 FRET inh	MPTP inh	GRIN3A LBD mod	MPTP counter	others
CN(C)c1ccc(C=c2c3ccccc3n3c2c2c([n+]3C)CCCC2)cc1	i	i	65	i	76
COc1ccc(NC(=S)NCCC2=CCCCC2)cc1OC	i	i	i	i	nt
O=C(c1cc2ccccc2cc1O)N1CCN(c2cccc(Cl)c2)CC1	i	i	i	i	nt
CCCC(=O)N1CCC(Cc2ccccc2)CC1	i	i	i	i	nt
CCSc1ccc2c(c1)N(CCCN1CCN(C)CC1)c1ccccc1S2	i	i	95.7	i	i
CCN(CC)C(=O)c1ccc(COc2ccc(Cl)c(C)c2)o1	i	i	91	i	85
O=c1oc2c(-c3cccc(F)c3)cc(O)cc2s1	i	i	83.9	i	85.4
CCCCc1cc(=O)oc2cc(C)cc(O)c12	i	i	86	i	96
Cc1ccc(C(=O)NNC(=S)NC(=O)c2ccc(Cl)cc2Cl)cc1	i	i	87.9	i	i
COC(=O)/C=C1\OCc2cc(C)ccc21	i	i	i	nt	nt
Cc1ccnc(NC(=O)CNC(=O)c2ccc(Br)o2)c1	i	i	i	i	nt
c1ccc(CCNc2ncnc3ccccc23)cc1	i	i	96.0	i	103.1
O=C(Nc1ccccc1Cc1ccccc1)c1ccccc1NS(=O)(=O)c1ccc(Cl)s1	i	i	64	34	51
[N-]=[N+]=NC(c1ccccc1)C(NC(=O)c1cc(C(F)(F)F)cc(C(F)(F)F)c1)c1ccccc1 (stereo not drawn)	i	i	68.3	nt	103.2
Fc1cc(F)c(C2SCCN2C(=S)Nc2cccc(C(F)(F)F)c2)c(F)c1 (stereo not drawn)	i	i	74.0	15.9	92.9
O=C(COC(=O)c1cccnc1Cl)Nc1ccc2c(c1)OCO2	i	i	i	i	nt
O=C(CCN1C(=O)C2C3C=CC(C4CC34)C2C1=O)Oc1cccc2cccnc12 (stereo not drawn)	i	i	i	i	nt
CCCc1ccc(C(=O)NC(=O)c2ccccc2O)cc1	i	i	59	i	91
COc1ccc(S(=O)(=O)N2CCCCC2)cc1NC(=O)Cc1sc(C)nc1-c1ccc(F)cc1	i	i	i	i	nt
O=C(Nc1cccc([N+](=O)[O-])c1)c1cc2ccccc2cc1O	i	i	96	27	60
CCCOc1nc2c(c(=O)n(C)c(=O)n2C)n1Cc1cccc2ccccc12	i	i	69.9	i	73.8
O=C(NNc1ccccc1Br)C(O)(c1cccc(C(F)(F)F)c1)c1cccc(C(F)(F)F)c1	i	i	95.3	31.9	74.1
Cc1ccc(CNc2ncnc3cc(Cl)ccc23)cc1	i	i	87	i	76
O=C(Nc1ccc(OC(F)F)c(Cl)c1)c1cccc(OC(F)F)c1	i	i	97	34	95
O=C(CSc1nnc(NC(=O)c2cccc(F)c2)s1)NC1CC1	i	i	i	i	nt
SMILES	EBI2 block	SENP1 FRET inh	MPTP inh	GRIN3A LBD mod	MPTP counter	others
N#CC(Cc1cccs1)c1nc2ccccc2[nH]1 (stereo not drawn)	i	i	i	nt	nt
Cc1ccc(-c2noc(-c3cc(C(C)(C)C)nn3Cc3ccccc3)n2)cc1	i	i	i	i	nt
COc1ccccc1CNC(=O)C1CCC(CNS(=O)(=O)c2cccc3cccnc23)CC1 (stereo not drawn)	i	i	i	i	nt
Cc1ccccc1OCC(=O)N/N=C/c1cc2ccccc2nc1Cl	i	i	i	i	nt
Cc1cc2c(NCCc3ccccc3)ncnc2s1	i	i	102.7	i	94.8
CCC/C(=N\NC(=O)C1CCCC1)c1ccccc1	i	i	i	i	nt
COCCNC(=O)c1ccccc1NC(=O)CCSc1ccccc1	i	i	i	i	nt
CC1=NN(C(N)=S)C(=O)C1N=Nc1ccc(O)cc1 (stereo not drawn)	i	i	i	i	nt
CCCNC(=O)c1ccc(CN2CCOCC2)cc1	i	i	i	i	nt
COc1ccccc1C(=O)Nc1cc(Cl)ccc1O	i	i	67	11	36
